Source: ChEMBL document CHEMBL1137645, “Functional characterization of TcaA: minimal requirement for teicoplanin susceptibility and role in Caenorhabditis elegans virulence” (2007)
Calls of active or inactive are those of the source. The calls are words filed in the database; no cut-off is given here.

What was measured:
Format in all cases: functional, organism-based
Staphylococcus aureus [1] = assay: Induction of VraSR-dependent tcaA gene expression in Staphylococcus aureus KVR expressing N315 delta-vraSr mutant at 10 ug/mL after 30 mins by Northern blot analysis
In short: (§1)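 Total RNA, 10 µg per sample, was separated on a 1.5% agarose–20 mM guanidine thiocyanate gel in 1x TBE, then Northern blotted.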

Staphylococcus aureus [2] = assay: Induction of VraSR-dependent tcaA gene expression in Staphylococcus aureus KVR expressing N315 delta-vraSr mutant at 2 ug/mL after 30 mins by Northern blot analysis; in short: as §1
Staphylococcus aureus [3] = assay: Induction of VraSR-dependent tcaA gene expression in Staphylococcus aureus N315 at 16 ug/mL after 30 mins by Northern blot analysis; in short: as §1
Staphylococcus aureus [4] = assay: Induction of VraSR-dependent tcaA gene expression in Staphylococcus aureus N315 at 10 ug/mL after 30 mins by Northern blot analysis; in short: as §1

Cc1onc(-c2ccccc2)c1C(=O)N[C@@H]1C(=O)N2[C@@H]1SC(C)(C)[C@@H]2C(=O)O
Activity (Staphylococcus aureus [1]): inactive | Activity (Staphylococcus aureus [2]): inactive | Activity (Staphylococcus aureus [3]): Active | Activity (Staphylococcus aureus [4]): Active

CN[C@H](CC(C)C)C(=O)N[C@H]1C(=O)N[C@@H](CC(N)=O)C(=O)N[C@H]2C(=O)N[C@H]3C(=O)N[C@H](C(=O)N[C@H](C(=O)O)c4cc(O)cc(O)c4-c4cc3ccc4O)[C@H](O)c3ccc(c(Cl)c3)Oc3cc2cc(c3O[C@@H]2O[C@H](CO)[C@@H](O)[C@H](O)[C@H]2O[C@H]2C[C@](C)(N)[C@H](O)[C@H](C)O2)Oc2ccc(cc2Cl)[C@H]1O
Activity (Staphylococcus aureus [1]): inactive | Activity (Staphylococcus aureus [2]): inactive | Activity (Staphylococcus aureus [3]): Active | Activity (Staphylococcus aureus [4]): Active
